Source: ChEMBL document CHEMBL1122281, “Synthesis and antifilarial activity of N-[4-[[4-alkoxy-3-[(dialkylamino)methyl]phenyl]amino]- 2-pyrimidinyl]-N'-phenylguanidines” (J Med Chem, 1983)

Legend:
Format in all cases: functional
[1] = tested on: Litomosoides carinii; experiment: Antifilarial activity against Litomosoides carinii infections in the Jird at dose 100 mg/kg administered subcutaneously; settings: route subcutaneous
Outline: (§1)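 L. carinii-infected jirds were dosed. Survivors were killed 55–70 days after the first dose, and the pleural and peritoneal cavities were searched for adult worms. Live worms at autopsy were scored as a percentage relative to sham-dosed controls. Adult worm reduction above 60% was the activity criterion.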

[2] = tested on: Litomosoides carinii; experiment: Antifilarial activity against Litomosoides carinii infections in the Jird at dose 100 mg/kg administered orally; settings: route oral; outline: as §1
[3] = tested on: Litomosoides carinii; experiment: Antifilarial activity against Litomosoides carinii infections in the Jird at dose 3 mg/kg administered orally; settings: route oral; outline: as §1
[4] = tested on: Litomosoides carinii; experiment: Antifilarial activity against Litomosoides carinii infections in the Jird at dose 25 mg/kg administered orally; settings: route oral; outline: as §1

Row | SMILES | Reduction of live worms [1] [%] | Reduction of live worms [2] [%] | Reduction of live worms [3] [%] | Reduction of live worms [4] [%]
1 | CCN(CC)Cc1cc(Nc2cc(C(F)(F)F)nc(/N=C(\N)Nc3ccc(C(=O)c4ccccc4)cc3)n2)ccc1OCc1ccccc1 | 0 | 27 | – | –
2 | CCNCc1cc(Nc2cc(C(F)(F)F)nc(/N=C(\N)Nc3ccc(C(=O)c4ccccc4)cc3)n2)ccc1OC | 0 | – | – | –
3 | CCN(CC)Cc1cc(Nc2cc(C(F)(F)F)nc(/N=C(\N)Nc3ccc(Oc4ccccc4)cc3)n2)ccc1O | 3 | 9 | – | –
4 | CCN(CC)Cc1cccc(Nc2cc(C(F)(F)F)nc(/N=C(\N)Nc3ccc(Cl)c(Cl)c3)n2)c1 | – | 100 | 83 | 100
5 | CC(C)CNCc1cc(Nc2cc(C(F)(F)F)nc(/N=C(\N)Nc3ccc(Cl)c(Cl)c3)n2)ccc1O | – | 100 | 35 | 100
6 | CCN(CC)Cc1cc(Nc2cc(C(F)(F)F)nc(/N=C(\N)Nc3ccc(Cl)cc3)n2)cc(-c2ccccc2)c1O | 35 | 88 | – | –
7 | CCNCc1cc(Nc2cc(-c3ccccc3)nc(/N=C(\N)Nc3ccc(Cl)c(Cl)c3)n2)ccc1OC | 0 | – | – | –
8 | CCNCc1cc(Nc2cc(C(F)(F)F)nc(/N=C(\N)Nc3ccccc3)n2)ccc1OC | 96 | – | – | 33
9 | COc1ccc(Nc2cc(C(F)(F)F)nc(/N=C(\N)Nc3ccccc3)n2)cc1CN1CCN(C)CC1 | – | 100 | 5 | 95
10 | N/C(=N\c1ccc(Cl)c(Cl)c1)Nc1nc(Nc2ccc(O)c(CN3CCCC3)c2)cc(C(F)(F)F)n1 | – | 100 | 59 | 100
11 | CCN(CC)Cc1cc(Nc2cc(C(F)(F)F)nc(/N=C(\N)Nc3ccc(C(=O)c4ccccc4)cc3)n2)ccc1O | 6 | 6 | – | –
12 | CN1CCN(Cc2cc(Nc3cc(C(F)(F)F)nc(/N=C(\N)Nc4ccc(C(=O)c5ccccc5)cc4)n3)ccc2O)CC1 | 8 | – | – | –
13 | CCN(CC)Cc1cc(Nc2nc(/N=C(\N)Nc3ccc(Cl)c(Cl)c3)nc3c2CCCC3)ccc1O | 0 | – | – | –
14 | CCN(CC)Cc1cc(Nc2cc(C(F)(F)F)nc(/N=C(\N)Nc3ccc(Oc4ccccc4)cc3)n2)ccc1OCc1ccccc1 | 0 | 22 | – | –
15 | CN(C)Cc1cc(Nc2cc(C(F)(F)F)nc(/N=C(\N)Nc3ccc(Oc4ccccc4)cc3)n2)ccc1O | 12 | – | – | –
16 | CCN(CC)Cc1cc(Nc2cc(C(F)(F)F)nc(/N=C(\N)Nc3ccc(C(=O)c4ccccc4)cc3)n2)ccc1OC | 19 | 16 | – | –
17 | CCN(CC)Cc1cc(Nc2cc(C(F)(F)F)nc(/N=C(\N)Nc3ccc(Cl)c(Cl)c3)n2)ccc1OCc1ccccc1 | – | 100 | 52 | 100
18 | CCN(CC)Cc1cc(Nc2cc(-c3ccccc3)nc(/N=C(\N)Nc3ccc(Cl)c(Cl)c3)n2)ccc1O | 53 | 47 | – | –
19 | CN1CCN(Cc2cc(Nc3cc(C(F)(F)F)nc(/N=C(\N)Nc4ccc(Oc5ccccc5)cc4)n3)ccc2O)CC1 | 8 | – | – | –
20 | CCN(CC)Cc1cc(Nc2cc(C(F)(F)F)nc(/N=C(\N)Nc3ccc(OC)cc3)n2)ccc1OC | 100 | – | 0 | 100
21 | CCNCc1cc(Nc2cc(C(F)(F)F)nc(/N=C(\N)Nc3ccc(Oc4ccccc4)cc3)n2)ccc1OC | 0 | – | – | –
22 | N/C(=N\c1ccc(Cl)c(Cl)c1)Nc1nc(Nc2ccc(O)c(CNCC3CCCCC3)c2)cc(C(F)(F)F)n1 | 4 | – | – | –
23 | CN(C)Cc1cc(Nc2cc(C(F)(F)F)nc(/N=C(\N)Nc3ccc(C(=O)c4ccccc4)cc3)n2)ccc1O | 100 | – | -22 | 32
24 | CCOC(=O)N1CCN(Cc2cc(Nc3cc(C(F)(F)F)nc(/N=C(\N)Nc4ccc(Cl)c(Cl)c4)n3)ccc2O)CC1 | 31 | – | – | –
